Published values from different studies.

COc1cc2oc3cc(O)c(OC)c(CC=C(C)C)c3c(=O)c2c(O)c1CC=C(C)C  IC50 (22Rv1; cell growth or viability; 48 h): 27.1 µM
Nc1nc(N)c(CNCCc2ccc(F)cc2)c(C2CC2)n1  IC50 (Vero; cell growth or viability, SRB): > 100 µM
N.N.[Cl][Pt][Cl]  IC50 (SMMC-7721; cell growth or viability, MTT; 48 h): 6.43 µM
Cc1nc(Nc2ncc(C(=O)Nc3c(C)cccc3Cl)s2)cc(N2CCN(CCO)CC2)n1  GI50 (SK-BR-3; cell growth or viability, WST-1; 72 h): 1.6 µM
O=C(CC(=O)c1ccccc1)c1ccccc1  IC50 (HL-60; cell growth or viability, resazurin; 72 h, dark): 15.5 µM
Nc1nc(N)c(CNCCc2ccc(Cl)cc2)c(C2CC2)n1  IC50 (Vero; cell growth or viability, SRB): 70 µM
CC1=C(O)C(=O)C=C2C1=CC=C1[C@@]2(C)CC[C@@]2(C)[C@@H]3C[C@](C)(C(=O)O)CC[C@]3(C)CC[C@]12C  inhibition (SMMC-7721; cell growth or viability, MTT; 20 µM): 70.6%
Nc1nc(N)c(CNCCc2ccccc2F)c(C2CC2)n1  IC50 (Vero; cell growth or viability, SRB): > 100 µM
O=C1OC[C@H](Cc2cccc(O)c2)[C@H]1Cc1cccc(O)c1  IC50 (SPCA1; cell growth or viability, MTT): 42.2 µM
COC(=O)[C@@H](N)CCCNC(N)=N[N+](=O)[O-]  inhibition (RAW264.7; NO release, inhibitor, Griess; 250 µM, LPS-stimulated): 54%
OC[C@H](Cc1cccc(O)c1)[C@H](CO)Cc1cccc(O)c1  IC50 (SPCA1; cell growth or viability, MTT): 61.1 µM
C[C@H]1CN(c2ccncc2NC(=O)c2ccc(F)c(-c3c(F)cccc3F)n2)C[C@@H](N)[C@@H]1O  GI50 (U-266; cell growth or viability, thymidine uptake): 0.342 µM
COc1cc([C@@H]2c3cc4c(cc3[C@H](O)[C@H]3COC(=O)[C@H]23)OCO4)cc(OC)c1OC  EC50 (NCI-H1299; cell growth or viability, MTT; 72 h): 0.003 µM
COc1ccc(/C=C/C(=O)c2c(O)cc(OC)cc2OC)cc1  IC50 (SPCA1; cell growth or viability, MTT): 19.1 µM
